Here are results for six compounds from ChEMBL document CHEMBL3046806, “Synthesis and herbicidal activity of novel 3-aminocarbonyl-2-oxazolidinethione derivatives containing a substituted pyridine ring” (2006).

Each structure is given as a SMILES string. Calls of active or inactive are those of the source. The rule behind the calls is not given here.

The test system of test [1] is Cucumis sativus. As to the kind of experiment: Herbicidal activity against Cucumis sativus (cucumber) assessed as growth inhibition rate at 100 mg/L 7 days post compound treatment. The class given is functional. Particulars: 168 h, read-out: GI. The method in brief: (§1)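 Compound dissolved in DMF and diluted to the test concentration with water containing emulsifier 0201 (anionic/nonionic surfactant, 0.1 g L-1). Seeds were sown once the agar cooled and kept at 24 ± 1 °C under 3000 lx light for 7 days. Read-out was root growth inhibition (%) versus control, in three replicates of 150 seeds per species per concentration.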

In test [2] the test system is Echinochloa crus-galli. As to the kind of experiment: Herbicidal activity against Echinochloa crus-galli (barnyard grass) assessed as induction weed albinism 7 days post compound treatment. It counts as functional, organism-based.
Test [3] relates to Echinochloa crus-galli. Nature of the test: Herbicidal activity against Echinochloa crus-galli (barnyard grass) assessed as induction of yellow symptoms of leaves 7 days post compound treatment. The class given is functional, organism-based.
In test [4] the test system is Brassica rapa subsp. oleifera. Nature of the test: Herbicidal activity against Brassica rapa subsp. oleifera assessed as growth inhibition rate at 100 mg/L 7 days post compound treatment. The class given is functional. Particulars: 168 h, read-out: GI. An outline of the steps: as §1
For test [5], the system named is Eclipta prostrata. Nature of the test: Herbicidal activity against Eclipta prostrata assessed as growth inhibition rate at 100 mg/L 7 days post compound treatment. Particulars: 168 h, read-out: GI. The class given is functional. An outline of the steps:
as §1

Test [6] has as its system Sorghum bicolor. Nature of the test: Herbicidal activity against Sorghum bicolor assessed as growth inhibition rate at 100 mg/L 7 days post compound treatment. It counts as functional. Particulars: 168 h, read-out: GI. The method in brief:
as §1

In test [7] the test system is Digitaria sanguinalis. As to the kind of experiment: Herbicidal activity against Digitaria sanguinalis (hairy crabgrass) assessed as growth inhibition rate at 100 mg/L 7 days post compound treatment. It counts as functional. Conditions: 168 h, read-out: GI. An outline of the steps:
as §1

Test [8] concerns Echinochloa crus-galli. As to the kind of experiment: Herbicidal activity against Echinochloa crus-galli (barnyard grass) assessed as growth inhibition rate at 100 mg/L 7 days post compound treatment. It counts as functional. Particulars: 168 h, read-out: GI. An outline of the steps: as §1

In the case of `C[C@@H]1[C@H](c2ccncc2)OC(=S)N1C(=O)NC1CCCCC1` (relative stereo), the inhibition of growth at 100 µg/mL in test [1] was found to be 20%; in test [4] it was 80%; in test [5], 85%; in test [6], 30%; in test [7], 80%; in test [8], 90%. Besides, the outcome in test [2] and in test [3] was Active.

In the case of `C[C@@H]1[C@H](c2ccncc2)OC(=S)N1C(=O)Nc1ccccc1[N+](=O)[O-]` (relative stereo), the inhibition of growth at 100 µg/mL in test [1] came out at 20%; in test [4], 50%; in test [5], 80%; in test [6], 70%; in test [7] it was 70%; in test [8], 60%. The result in test [2] and in test [3] was Active.

Consider `CCOc1ccc([C@@H]2OC(=S)N(C(=O)Nc3ccccc3OCC)[C@@H]2C)cn1` (relative stereo), for which the inhibition of growth at 100 µg/mL in test [1] came out at 0%; in test [4] it was 0%; in test [5] it was 20%; in test [6], 0%; in test [7], 80%; in test [8], 50%. Also, the result in test [2] and in test [3] was Active.

As for `C[C@@H]1[C@H](c2ccc(OCC(F)(F)F)nc2)OC(=S)N1C(=O)NC1CCCCC1` (relative stereo), the inhibition of growth at 100 µg/mL in test [1] stood at 40%; in test [4], 40%; in test [5], 80%; in test [6] it was 60%; in test [7] it was 70%; in test [8], 80%. In addition, the outcome in test [2] and in test [3] was Active.

For the compound `CCOc1ccccc1NC(=O)N1C(=S)O[C@@H](c2ccc(Cl)nc2)[C@H]1C` (relative stereo), the inhibition of growth at 100 µg/mL in test [1] came to 90%; in test [4], 90%; in test [5], 90%; in test [6], 70%; in test [7] it was 80%; in test [8] it was 90%. Also, the result in test [2] and in test [3] was Active.

For `C[C@@H]1[C@H](c2ccccn2)OC(=S)N1C(=O)NC1CCCCC1` (relative stereo), the inhibition of growth at 100 µg/mL turned out to be 0% in test [1]; 0% in test [4]; 80% in test [5]; 0% in test [6]; 70% in test [7]; 70% in test [8]. For the same compound, the result in test [2] and in test [3] was Active.
